Only some compounds are listed: those with a hit (about 1.9% of all), similar ones and a draw of the others.
b-catenin transl – modulators of beta-catenin nuclear translocation | AID 1665 | HeLa beta-catenin nuclear translocation, immunofluorescence imaging | nuclear translocation activity, % at 5 µM | 0.3% of 190,000 active;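 active = nuclear translocation activity above 50% at 5 µM, with a well cell count of 50 or more; inconclusive = wells under 50 cells across six images, flagged as toxic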;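 also: per-cell ratio of nuclear to cytoplasmic median beta-catenin stain intensity; plate controls were DMSO negative control for no effect and GSK-3 inhibitor IX positive control for full effect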
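Test system: HeLa cells, endogenous beta-catenin; Compound: single 5 µM dose plus 0.02–20 µM confirmation series; Times: compound exposure 24 h at 37°C; Signal: fluorescence imaging of beta-catenin antibody stain plus DAPI; Read-out: % activation, nuclear-to-cytoplasmic median beta-catenin signal ratio per cell.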
MT stabilizer – stabilizes microtubules in HeLa cells; % tubulin-high responders, % at 10 µM; AID 2205; 0.83% of 200,000 active; HeLa tubulin immunostaining HCS, 24 h; share of cells brighter than vehicle mean+2SD;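 active = plate Z-score above 3 for both tubulin-high and condensed-nucleus cell shares, with cell loss under 80%, at 10 µM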;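 also: anti alpha tubulin signal scored within the nucleus-defined area of each cell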
Ins promoter up – MIN6 insulin promoter up-regulation. MIN6 insulin promoter-GFP reporter, high-content imaging; stronger effect = higher value. z-score at 5 µM. 0.3% of 190,000 active. AID 1625;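 active = z-score above 3 at 5 µM with at least 500 cells counted in the well; inconclusive = wells under 500 cells, flagged as cytotoxic or low count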
HSV replic up – increases HSV replication in cells. 0.005% of 220,000 active. AID 1956. maximum fold increase. HSV replication augmentation in cells, fold increase; in the data active = maximum fold increase above about 1.5; inconclusive = no clear call, values can overlap the other calls; tested in PC3 cells
Autophagy HCS – autophagy modulation, high-content screen | MEF GFP-LC3 puncta imaging; test concentration mostly 10 µM | calls only at 10 µM (by protocol) | 0.98% of 190,000 active;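 active = percentage of spot-positive cells more than 3 SD above its plate mean, without a fluorescence outlier flag or 80% toxicity; inconclusive = no clear call, values can overlap the other calls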;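 also: spot-positive cell cutoff set from DMSO-treated cells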
Furin inh – human furin inhibition. 0.061% of 220,000 active. AID 463115. inhibition, % at 20 µM or 30 µM. purified furin, fluorogenic substrate cleavage; in the data active = inhibition above about 25%
Target sequence (P09958 108-714 limits assumed): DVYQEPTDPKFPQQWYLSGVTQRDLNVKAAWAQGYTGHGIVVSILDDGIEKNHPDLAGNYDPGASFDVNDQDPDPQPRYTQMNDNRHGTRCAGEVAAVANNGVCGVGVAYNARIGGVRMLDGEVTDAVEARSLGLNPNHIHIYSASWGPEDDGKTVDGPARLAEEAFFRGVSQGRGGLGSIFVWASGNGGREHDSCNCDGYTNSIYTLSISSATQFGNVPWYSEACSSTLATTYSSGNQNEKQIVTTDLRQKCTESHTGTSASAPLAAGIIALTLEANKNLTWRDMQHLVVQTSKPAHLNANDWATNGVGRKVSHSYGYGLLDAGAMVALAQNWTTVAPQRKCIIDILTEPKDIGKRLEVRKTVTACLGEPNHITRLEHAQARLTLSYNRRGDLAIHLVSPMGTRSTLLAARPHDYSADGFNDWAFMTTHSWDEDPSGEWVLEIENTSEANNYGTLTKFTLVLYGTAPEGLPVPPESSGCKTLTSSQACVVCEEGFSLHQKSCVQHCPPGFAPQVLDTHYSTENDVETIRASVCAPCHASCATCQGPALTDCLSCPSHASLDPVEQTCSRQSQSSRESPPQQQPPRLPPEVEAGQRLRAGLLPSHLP
* = called active by the depositor; i = inactive; ? = inconclusive; nt = no result shown; + = active, no number.

SMILES | b-catenin transl | MT stabilizer | Ins promoter up | HSV replic up | Autophagy HCS | Furin inh
N#C/C(=C\c1sc(N2CCOCC2)nc1-c1ccccc1)C(=O)Nc1cccc2ccccc12 | 0 | 5 | 2.3 | i | + | -18
CCc1cccc2[nH]c3cc([N+](=O)[O-])ccc3c12 | 2 | nt | 0.09 | i | nt | -22
Cc1nc(C)c(-c2csc(Nc3cccc(O)c3)n2)s1 | 1 | 7 | -2.2 | i | i | -15
C=CCc1ccc(OCCOCCNCCCC)c(OC)c1 | 0 | 1 | 1 | i | + | -18
Cc1cc(C)n2cc(CSc3ccccn3)nc2n1 | -6 | 3 | 0.12 | i | + | -15
C=CCOc1ccc(CN(C)CC(=O)Nc2ccccc2[N+](=O)[O-])cc1 | 2 | 4 | 0.52 | i | i | -20
COc1cccc(C2=CC(c3cc(OC)ccc3OC)n3nnnc3N2)c1 (centres undefined) | -2 | 27* | 0.53 | nt | i | -6
O=C(CC1(O)C(=O)N(C/C=C/c2ccccc2)c2ccccc21)c1ccccn1 (centres undefined) | 2 | 4 | 0.75 | i | + | 14
Cc1ccc(OCCN2C(=O)C(=O)c3cc(C)ccc32)cc1 | 0 | 1 | nt | i | + | -28
Cn1nc(-c2ccc(Cl)cc2)nc2c(=O)n(C)c(=O)nc1-2 | -1 | 15* | -0.4 | i | i | -11
Cn1cccc1/C=N/NC(=O)c1cc(-c2cccs2)nc2ccccc12 | 17 | 17* | 0.54 | i | i | -26
N#C/C(=C\c1cn(CCOc2ccccc2F)c2ccccc12)C(=O)NCc1cccs1 | 1 | 3 | 0.27 | i | + | -8
CCN(CC)c1ccc(/C=C/C(=O)C2C(=O)C=C(C)OC2=O)cc1 (centres undefined) | 4 | 4 | nt | ? | + | -8
C1=C(c2ccccc2)Nc2nnnn2C1 | 0 | 2 | 3.1* | i | i | -12
COc1ccc(-c2ccc3c(N)c(C(=O)c4ccc(OC)c(OC)c4)sc3n2)cc1 | nt | 3 | nt | i | + | -7
CCn1c(C)c(CCC(=O)O)c(=O)n2nc(-c3ccccc3OC)cc12 | nt | 3 | 0.7 | i | i | 27*
O=C(Nc1ccccc1)c1sc(N2CCOCC2)nc1-c1ccccc1 | 0 | 4 | 0.33 | nt | i | -17
O=C(Nc1ccc(Br)c2ccccc12)c1ccc2ccccc2c1O | -1 | nt | -0.58 | i | nt | -7
Cc1ccc2nc3sc(C(=O)N4CCCc5ccccc54)c(N)c3cc2c1 | 0 | 28* | 2.3 | i | i | -12
ONC(=Nc1ccccc1Cl)c1ccccc1Cl | 0 | nt | 0.38 | i | nt | -6
COc1ccc2oc(=Nc3cc(F)ccc3F)c(C(N)=O)cc2c1 | nt | 15 | 0.18 | i | + | -21
COc1ccc([N+](=O)[O-])cc1NC(=O)CN(C)S(=O)(=O)c1ccccc1 | 0 | 2 | -0.05 | i | i | -24
CC1=C(CC[C@@H](C)CO)OC2CC3C4CCC5CC(O)CCC5(C)C4CC(=O)C3(C)C12 (some centres undefined) | nt | nt | nt | i | nt | nt
CCN1/C(=C/c2ccc3ccccc3[n+]2CC)C=Cc2ccccc21 | nt | 4 | ? | i | + | -5
Cc1sc(N2C(=O)C3C(C2=O)[C@H]2C=C[C@@H]3C2)c(C#N)c1C (some centres undefined) | 0 | nt | -0.3 | i | nt | -22
SMILES | b-catenin transl | MT stabilizer | Ins promoter up | HSV replic up | Autophagy HCS | Furin inh
O=C(N/N=C/c1cccs1)c1cc(-c2ccncc2)nc2ccccc12 | 61* | 5 | -0.09 | i | i | -12
COc1ccc(C(=O)NCCN2CCOCC2)cc1OC | -1 | 3 | 0.19 | i | i | 30*
COc1ccc(Nc2nc(-c3sc(NC(C)=O)nc3C)cs2)cc1 | nt | 23* | -0.22 | nt | i | -11
COc1ccc(C(=O)/C(C#N)=N/Nc2ccccc2[N+](=O)[O-])cc1 | 59* | 11 | -0.28 | i | i | -14
N#Cc1c(C(F)(F)F)cc(-c2ccco2)nc1SCc1ccccn1 | 0 | 2 | 1.2 | i | + | -13
CCOC(=O)c1sc2nc(CSc3ccccc3)nc(N3CCCN(C)CC3)c2c1C | 3 | 3 | -2.8 | nt | + | -7
CCC(=O)c1ccc(OCC(O)CN(C)C2CCCCC2)cc1 (centres undefined) | nt | 3 | nt | i | i | -21
CS(=O)(=O)N1CCN(C(=O)COc2ccc3ccccc3c2)CC1 | -1 | nt | -1.3 | i | nt | -3
CCC(CC)C(=O)NC12CC3CC(CC(C3)C1)C2 | 1 | 1 | -1 | i | i | -12
Cc1nc(CCN2C(=O)c3ccccc3C2=O)cs1 | -1 | 1 | -0.01 | i | i | -15
CC(C)C(=O)N1CCN(c2ccc(NC(=O)c3ccc(Br)o3)cc2)CC1 | 0 | 4 | -0.39 | i | i | 1
O=C(Cc1cccs1)N1CCN=C1SCc1ccccc1Cl | -4 | 4 | -0.61 | i | i | -6
CO/N=C/C(=N\Nc1ccc(OC)cc1)C(=O)c1ccc(F)cc1 | 4 | 2 | 0.69 | i | i | -28
CCOc1ccc(NS(=O)(=O)c2ccc(OCC)c3ncccc23)cc1 | -1 | 44* | 0.47 | i | i | -20
CC(C)N(Cc1nc(-c2ccccc2)no1)C(=O)C(C)(C)C | 0 | 4 | -1.2 | i | + | -26
COc1ccc2cc3cc(C(=O)NCCN4CCN(c5ccccc5F)CC4)oc3nc2c1 | 0 | 2 | -0.28 | nt | i | -241
COc1ccc(S(=O)(=O)NC2CCCCC2)c(C)c1C | -1 | 2 | -0.05 | i | i | 12
CC(C)Oc1ccccc1C1CC(=O)Nc2cc3c(cc21)OCCO3 (centres undefined) | 5 | 10 | -4.2 | i | i | -18
CCCOc1c(OC)cccc1C1CC(=O)Nc2cc3c(cc21)OCCO3 (centres undefined) | nt | 51* | nt | i | i | -6
O=C(NCCN1C(=O)S/C(=C\c2ccc(OC(F)F)cc2)C1=O)c1cnccn1 | 68* | 34* | -0.2 | i | i | -2
Cc1cc(C)cc(N2CC(O)=C(c3nc4ccccc4c(=O)[nH]3)C2=N)c1 | 7 | 5 | -1.2 | i | i | -27
CCOC(=O)Cn1c(=O)c(-c2cc(Br)ccc2N)nc2ccccc21 | 2 | nt | 6.8* | ? | nt | -20
c1cncc(-c2nc(NCCCN3CCOCC3)c3c4c(sc3n2)CCC4)c1 | 0 | 4 | -1 | i | + | -16
CCC1C(=O)CC(c2ccc([N+](=O)[O-])cc2)NC1c1ccc([N+](=O)[O-])cc1 (centres undefined) | 1 | 3 | 1.6 | i | i | -18
COc1ccc2c(=O)c3c(=O)n(-c4ccc(C)cc4)c(-c4ccccc4)nc3oc2c1 | -1 | nt | -1 | i | nt | -14
CC(C)(C)OC(=O)N1CCC2(CC1)Oc1ccc(F)cc1C(=O)C21CC(c2ccccc2)=NO1 (centres undefined) | nt | nt | nt | i | nt | nt
Cc1cc(C)nc(N/N=C/c2ccccc2OCc2ccc([N+](=O)[O-])cc2)n1 | 1 | 2 | -0.06 | i | i | -18

Compound activity as filed in PubChem.
